A selection: hits, their analogues and other compounds. The true share with any hit is near 2.4%.
Scp1 inh: inhibitors of human Scp-1 phosphatase | inhibition, % at 20 µM | Recombinant Scp1, phosphopeptide, malachite green phosphate absorbance | actives 0.88% (n = 340,000);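 active = inhibition above about 50% at 20 µM, limit read from the data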;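 also: plate controls were DMSO wells with enzyme for no effect and wells lacking enzyme for full effect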
Target sequence (Q9GZU7 76-261 limits assumed): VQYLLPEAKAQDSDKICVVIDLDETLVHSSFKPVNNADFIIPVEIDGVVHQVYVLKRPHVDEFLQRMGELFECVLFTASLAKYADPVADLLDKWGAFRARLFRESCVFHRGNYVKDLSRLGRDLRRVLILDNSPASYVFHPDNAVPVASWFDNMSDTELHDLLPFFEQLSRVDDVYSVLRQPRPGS
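Test system – truncated SCP-1 phosphatase (76-261aa) · Reagent – Phosphorylated 17-residue peptide substrate · Incubation – 45 min room-temperature reaction, 5 min colour, 30 min stabiliser · Detection – colorimetric phosphate reagent with accelerator and stabiliser, absorbance at 630 nm · Measure – % inhibition at 20 µM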
DNMT1 block: DNMT1 (human) enzyme inhibition; P26358; DNMT1 molecular beacon, Hinp1I cleavage, fluorescence; inhibition (reported as % activation of signal), % at 10 µM; actives 0.83% (n = 360,000); in the data active = inhibition above about 50%
LMPTP inh: blocks human LMPTP phosphatase. P24666. recombinant LMPTP-A, OMFP fluorogenic substrate, fluorescence intensity. inhibition, % at 20 µM. actives 0.22% (n = 360,000);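 active = compounds that cut the enzyme signal by at least half of the control window in the single-dose screen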;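 also: plate controls were DMSO wells with enzyme plus substrate for no effect and substrate without enzyme for full effect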
Target sequence (P24666 whole entry, looked up): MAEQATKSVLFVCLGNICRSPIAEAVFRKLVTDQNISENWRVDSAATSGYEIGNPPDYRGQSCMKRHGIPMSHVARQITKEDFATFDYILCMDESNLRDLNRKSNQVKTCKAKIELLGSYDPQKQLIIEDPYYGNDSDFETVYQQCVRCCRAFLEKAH
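Assay system: LMPTP-A phosphatase enzyme | Input: 0.625 nM enzyme | Also added: Fluorogenic phosphatase substrate OMFP at 400 µM final | Compound dosing: One test concentration per compound, 20 µM, with 3% DMSO overall | Schedule: 50 min enzyme reaction at room temperature, protected from light | Signal: Fluorescence intensity | Benchmarks: no-enzyme and uninhibited controls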
STEP block: blocks human striatal-enriched tyrosine phosphatase | P54829 | recombinant STEP, OMFP fluorogenic substrate, fluorescence | inhibition, % at 20 µM | actives 0.25% (n = 360,000);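 active = inhibition at 20 µM, scaled per plate between control wells, above about 37%, limit read from the data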;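 also: 0% = DMSO with enzyme and substrate and 100% = substrate only without enzyme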
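System: isolated STEP enzyme; schedule: 20 min enzyme reaction at room temperature, protected from light; medium: Bis-Tris buffer pH 6.0, 2.5 mM DTT, 0.005% Tween 20; signal: fluorescence, 480/540 nm; dosing: single compound dose of 20 µM, 1% DMSO final; also added: OMFP substrate, 25 µM final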
NadD inh: inhibitors of Staphylococcus aureus NadD. purified NadD enzyme, colorimetric absorbance read-out. inhibition, % at 20 µM. actives 0.78% (n = 360,000). AID 602399; in the data active = inhibition above about 26%
SUMO1 PPI mod: SUMO1-SIM interaction modulation; inhibition, % at 20 µM; SUMO1 binding to a labelled peptide, TR-FRET, 1 h; actives 0.33% (n = 360,000); P63165; in the data active = inhibition above about 37%
Target sequence (P63165 whole entry, looked up): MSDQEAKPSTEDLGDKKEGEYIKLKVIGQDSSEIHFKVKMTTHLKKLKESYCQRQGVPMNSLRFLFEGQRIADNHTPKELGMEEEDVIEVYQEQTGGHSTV
Scp1 confirm: Scp-1 (human) inhibition, single-dose confirmed. shares compounds with Scp1 inh. recombinant SCP-1 catalytic domain, phosphate release, malachite green absorbance. inhibition, % at 20 µM. actives 61% (n = 2,500). AID 540281;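 also: plate controls were DMSO with enzyme for no effect and buffer wells lacking enzyme for full effect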
Scp-1 MG ctr: counter-screen for Scp-1 inhibitors: colorimetric interference | shares compounds with Scp1 inh | Colorimetric interference counterscreen, malachite green absorbance 630 nm | apparent inhibition (interference), % at 20 µM | 2,500 tested, under 10 active;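 also: compounds added after enzyme reaction finished so only phosphate colour detection is probed; plate controls were DMSO wells with completed Scp-1 reaction for no effect and substrate wells lacking enzyme for full effect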
Scp-1 Tm shift: Scp-1 (human) binding by thermal shift; Recombinant SCP1, Sypro Orange thermal shift Tm; AID 540329; thermal shift relative to vanadate control, % at 40 µM; shares compounds with Scp1 inh; actives 25% (n = 1,500);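 active = substances whose mean melting-temperature shift, as a percentage of the reference inhibitor's shift, reaches about 5.3%, limit read from the data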;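 also: 0% = Tm of DMSO wells and 100% = Tm with sodium orthovanadate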
Starred values were filed as active, the others as inactive; · = no result shown.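 The calls were made as follows, unless noted: active = inhibition of at least 30% at 20 µM; inactive = the rest.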

SMILES	Scp1 inh	DNMT1 block	LMPTP inh	STEP block	NadD inh	SUMO1 PPI mod	Scp1 confirm	Scp-1 MG ctr	Scp-1 Tm shift
Cn1c(=O)c2nc(-c3ccc(Cl)cc3Cl)oc2c2ccccc21	73*	34	89*	16	8	10	19	-23	·
O=C(Nc1ccc2c(c1)C(=O)NC2=O)c1ccc(Cl)s1	85*	3	5	22	6	-7	-2	-15	·
C=CC1=C(C(=O)O)N2C(=O)[C@@H](NC(=O)/C(=N\O)c3csc(N)n3)[C@H]2SC1 (stereo in doubt)	98*	89*	79*	73*	14	63*	60*	-11	2
O=C(c1ncn[nH]1)N1CCN(c2nc(-c3ccccc3)cs2)CC1	56*	21	4	0	9	15	39*	-1	2
CC1=NN(c2nc(-c3ccc(C)cc3)cs2)C(=O)C1N=Nc1ccccc1O (centres undefined)	58*	15	2	2	29	20	71*	-18	7.4*
CC(=O)N1CCc2cc(NC(=O)c3ccc(C)cc3)ccc21	-8	-5	0	1	-4	0	·	·	·
Cc1nnc(NC(=O)COc2ccc3c(C)cc(=O)oc3c2)s1	71*	9	1	3	-1	32	65*	-8	2
O=C(CCc1nnc2ccc(NCc3ccco3)nn12)Nc1ccccn1	59*	13	-1	3	3	14	52*	-15	1
CC(=O)Nc1ccc(NC(=O)c2ccc(OCc3c(C)noc3C)cc2)cc1	59*	5	0	-3	3	-1	-13	-18	·
COC(=O)C1=C(C)N(c2ccc(C)c(C)c2)/C(=C/c2ccco2)C1=O	59*	28	3	2	4	-14	20	-9	·
COCCCNC(=S)NC1CC2CCC(C1)N2Cc1ccccc1 (centres undefined)	1	2	1	3	-5	0	·	·	·
COc1cc(C)cc(C(=O)C=Cc2ccccc2)c1O	-10	3	0	2	-4	-10	·	·	·
COc1ccc(CNC(=O)CN(C)S(=O)(=O)c2ccc3c(c2)n(C)c(=O)c(=O)n3C)cc1	-6	0	-1	0	0	5	-8	-12	·
CCOC(=O)c1c(NC(=O)CSc2nnnn2C)sc(C)c1C	-7	0	2	4	-3	-3	·	·	·
CC(C)(C)[C@@H]1C=C(C(=O)N2CCOCC2)O[C@H](OCc2ccc(CO)cc2)C1	-2	-2	0	4	-2	1	·	·	·
Cc1cc(C(=O)N/N=C/c2ccco2)n[nH]1	-1	1	0	-1	-3	-6	·	·	·
c1ccc(NCn2cncn2)nc1	1	0	0	-1	1	-2	·	·	·
Cc1cc(C(=O)COC(=O)c2cc(Cl)c(O)c(Cl)c2)c(C)n1C	55*	55*	5	3	5	34	36*	-14	9.4*
O=C(CSc1nc2c(sc3ccccc32)c(=O)n1CCO)NCc1ccco1	74*	25	1	3	-1	5	64*	-7	-19
Cc1ccc(S(=O)(=O)N2CCCC2C(=O)OCc2ccco2)cc1 (centres undefined)	77*	28	0	2	14	11	69*	-8	2
COC(=O)Nc1sc2c(c1C(=O)NCc1ccco1)CCC2	-8	-8	1	0	-15	1	·	·	·
